In ChEMBL document CHEMBL1143506, “Antimalarial activity of 2,4,6-trisubstituted pyrimidines” (Bioorg Med Chem Lett, 2005) one finds MIC data, which are given here for 16 compounds.

SMILES strings stand for the structures. Values after ≈ are worked out from the molar mass of the structure shown.

The test system of the experiment is Plasmodium falciparum. As to the kind of experiment: Minimum inhibitory concentration against schizont maturation of Plasmodium falciparum NF54 ring stage after 40 h. Format: functional. Summed up: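 P. falciparum NF-54 culture kept in RPMI-1640 with 25 mM HEPES, 1% D-glucose, 0.23% sodium bicarbonate, 10% heat-inactivated human serum. Sorbitol-synchronized rings (~1% parasitaemia, 3% hematocrit). Compounds at 0.25–50 µg/mL in duplicate wells, 37 °C, candle jar, 36–40 h. Giemsa smears scored microscopically; MIC is the lowest concentration blocking full maturation to schizonts. Pyrimethamine served as reference.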
Turning to `COc1cccc(-c2cc(-c3ccncc3)nc(N3CCOCC3)n2)c1OC`, it took 1 µg/mL (≈ 2.64 µM) to inhibit growth (MIC).
Then `COc1cc(OC)cc(-c2cc(-c3ccncc3)nc(N3CCOCC3)n2)c1`, with 2 µg/mL (≈ 5.28 µM); and `c1ccc(-c2cc(-c3ccncc3)nc(N3CCOCC3)n2)cc1`, with 2 µg/mL (≈ 6.28 µM); and `COc1ccc(-c2cc(-c3ccncc3)nc(N3CCOCC3)n2)c2ccccc12`, with 1 µg/mL (≈ 2.51 µM).
Take `COc1ccc(-c2cc(-c3ccncc3)nc(N3CCOCC3)n2)cc1`: the MIC (as a rule, the lowest concentration found to suppress growth) was determined as 2 µg/mL (≈ 5.74 µM).
Under `COc1cccc(-c2cc(-c3ccncc3)nc(N3CCOCC3)n2)c1` stands 2 µg/mL (≈ 5.74 µM); under `O=[N+]([O-])c1cccc(-c2cc(-c3ccncc3)nc(N3CCOCC3)n2)c1`, 1 µg/mL (≈ 2.75 µM); under `Cc1ccc(-c2cc(-c3ccncc3)nc(N3CCOCC3)n2)cc1C`, 1 µg/mL (≈ 2.89 µM).
Take `COc1cc(-c2cc(-c3ccncc3)nc(N3CCOCC3)n2)cc(OC)c1OC`: the MIC amounted to 10 µg/mL (≈ 24.5 µM). This MIC lies about 10-fold higher than the previous one.
Then `c1csc(-c2cc(-c3ccncc3)nc(N3CCOCC3)n2)c1`, with 1 µg/mL (≈ 3.08 µM); and `Clc1ccc(-c2cc(-c3ccncc3)nc(N3CCOCC3)n2)cc1`, with 10 µg/mL (≈ 28.3 µM); and `CSc1ccc(-c2cc(-c3ccncc3)nc(N3CCOCC3)n2)cc1`, with 10 µg/mL (≈ 27.4 µM).
`COc1ccc(OC)c(-c2cc(-c3ccncc3)nc(N3CCOCC3)n2)c1`: the MIC was found to be 1 µg/mL (≈ 2.64 µM).
Compound `COc1cc(OC)c(-c2cc(-c3ccncc3)nc(N3CCOCC3)n2)cc1OC` displayed an MIC of 0.5 µg/mL (≈ 1.22 µM).
Under `Cc1ccc(-c2cc(-c3ccncc3)nc(N3CCOCC3)n2)cc1` stands 10 µg/mL (≈ 30.1 µM); under `CCc1nc(N)nc(N)c1-c1ccc(Cl)cc1` [PYRIMETHAMINE], 10 µg/mL (≈ 40.2 µM).
